In ChEMBL document CHEMBL4406804, “Discovery of a Potent Steroidal Glucocorticoid Receptor Antagonist with Enhanced Selectivity against the Progesterone and Androgen Receptors (OP-3633)” (J Med Chem, 2019):
The source made the active and inactive calls. The calls are words filed in the database; no cut-off is given here.

Experiments:
Assay type in all cases: cell-based
[1] = biological target: T1, Androgen receptor (Homo sapiens, UniProt P10275); experiment: Agonist activity at human androgen receptor in human LNCAP cells harboring firefly luciferase gene after 20 hrs by One-Glo luciferase reporter gene assay
T1 sequence (P10275 whole entry): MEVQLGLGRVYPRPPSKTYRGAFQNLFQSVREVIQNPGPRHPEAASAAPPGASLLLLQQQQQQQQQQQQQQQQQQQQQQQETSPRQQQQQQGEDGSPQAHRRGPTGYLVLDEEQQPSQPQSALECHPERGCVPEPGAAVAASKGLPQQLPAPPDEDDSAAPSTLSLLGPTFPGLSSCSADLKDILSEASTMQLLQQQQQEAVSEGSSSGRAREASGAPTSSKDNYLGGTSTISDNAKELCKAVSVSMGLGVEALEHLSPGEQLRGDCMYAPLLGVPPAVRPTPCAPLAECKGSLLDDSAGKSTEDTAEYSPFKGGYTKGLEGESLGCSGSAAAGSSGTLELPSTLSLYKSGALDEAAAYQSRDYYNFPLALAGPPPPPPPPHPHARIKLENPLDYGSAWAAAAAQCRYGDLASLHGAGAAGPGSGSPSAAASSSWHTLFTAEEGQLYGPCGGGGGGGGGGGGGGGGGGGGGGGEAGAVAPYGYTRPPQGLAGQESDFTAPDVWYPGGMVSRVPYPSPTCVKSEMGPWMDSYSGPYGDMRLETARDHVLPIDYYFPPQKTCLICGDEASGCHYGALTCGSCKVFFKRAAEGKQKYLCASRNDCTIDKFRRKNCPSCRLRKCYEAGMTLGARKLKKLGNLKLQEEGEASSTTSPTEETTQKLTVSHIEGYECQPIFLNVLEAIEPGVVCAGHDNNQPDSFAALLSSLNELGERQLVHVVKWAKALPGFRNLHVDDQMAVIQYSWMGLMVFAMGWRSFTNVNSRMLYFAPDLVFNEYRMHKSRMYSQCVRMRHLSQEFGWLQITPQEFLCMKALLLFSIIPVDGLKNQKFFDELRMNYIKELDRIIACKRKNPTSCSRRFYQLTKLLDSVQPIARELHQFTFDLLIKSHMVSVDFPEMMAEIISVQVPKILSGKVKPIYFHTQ

[2] = biological target: T2, Progesterone receptor (Homo sapiens, UniProt P06401); experiment: Antagonist activity at human progesterone receptor expressed in CHO-K1 cells harboring firefly luciferase gene after 20 hrs by One-Glo luciferase reporter gene assay
T2 sequence (P06401 whole entry): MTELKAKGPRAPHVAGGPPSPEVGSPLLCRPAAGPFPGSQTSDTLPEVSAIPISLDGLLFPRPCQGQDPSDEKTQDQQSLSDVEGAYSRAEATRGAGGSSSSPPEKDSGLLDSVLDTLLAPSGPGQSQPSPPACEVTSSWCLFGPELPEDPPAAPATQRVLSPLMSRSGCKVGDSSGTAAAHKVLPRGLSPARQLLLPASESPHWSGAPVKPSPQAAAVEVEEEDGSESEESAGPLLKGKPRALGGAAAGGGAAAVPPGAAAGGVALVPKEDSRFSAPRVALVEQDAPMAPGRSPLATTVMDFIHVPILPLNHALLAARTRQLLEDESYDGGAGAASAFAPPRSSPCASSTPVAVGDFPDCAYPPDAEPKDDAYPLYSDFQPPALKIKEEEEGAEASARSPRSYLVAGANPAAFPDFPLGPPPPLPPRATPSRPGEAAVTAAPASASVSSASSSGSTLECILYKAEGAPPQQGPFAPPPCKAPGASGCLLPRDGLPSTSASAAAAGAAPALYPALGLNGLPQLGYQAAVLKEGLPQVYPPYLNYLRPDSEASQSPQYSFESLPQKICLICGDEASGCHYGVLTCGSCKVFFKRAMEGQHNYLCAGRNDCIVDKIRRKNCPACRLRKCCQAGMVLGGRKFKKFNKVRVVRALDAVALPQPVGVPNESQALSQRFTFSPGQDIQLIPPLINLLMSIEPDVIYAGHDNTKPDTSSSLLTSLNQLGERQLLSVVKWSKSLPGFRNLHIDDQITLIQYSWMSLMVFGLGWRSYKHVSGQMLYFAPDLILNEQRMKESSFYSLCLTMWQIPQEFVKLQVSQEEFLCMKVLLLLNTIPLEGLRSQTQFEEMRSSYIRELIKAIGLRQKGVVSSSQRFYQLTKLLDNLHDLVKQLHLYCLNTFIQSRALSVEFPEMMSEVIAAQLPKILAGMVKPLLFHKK
Procedure, shortened: (§1)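 Cell-based luciferase reporter assays for GR, AR and PR, run in agonist and antagonist modes. Potency and Emax are averages of at least two determinations, reported with SD.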

[3] = biological target: T3, Progesterone receptor (Homo sapiens) (UniProt P06401); experiment: Agonist activity at human progesterone receptor expressed in CHO-K1 cells harboring firefly luciferase gene after 20 hrs by One-Glo luciferase reporter gene assay; procedure, shortened: as §1
T3 sequence (whole entry): T2 sequence (P06401 whole entry)

[4] = biological target: T1, Androgen receptor; experiment: Agonist activity at human androgen receptor in human LNCAP cells harboring firefly luciferase gene after 20 hrs by One-Glo luciferase reporter gene assay relative to mifepristone; procedure, shortened: as §1
[5] = biological target: T1, Androgen receptor; experiment: Antagonist activity at human androgen receptor in human LNCAP cells harboring firefly luciferase gene after 20 hrs by One-Glo luciferase reporter gene assay; procedure, shortened: as §1
[6] = biological target: T4, Glucocorticoid receptor (Homo sapiens, UniProt P04150); experiment: Antagonist activity at human glucocorticoid receptor expressed in CHO-K1 cells harboring firefly luciferase gene after 20 hrs by One-Glo luciferase reporter gene assay
T4 sequence (P04150 whole entry): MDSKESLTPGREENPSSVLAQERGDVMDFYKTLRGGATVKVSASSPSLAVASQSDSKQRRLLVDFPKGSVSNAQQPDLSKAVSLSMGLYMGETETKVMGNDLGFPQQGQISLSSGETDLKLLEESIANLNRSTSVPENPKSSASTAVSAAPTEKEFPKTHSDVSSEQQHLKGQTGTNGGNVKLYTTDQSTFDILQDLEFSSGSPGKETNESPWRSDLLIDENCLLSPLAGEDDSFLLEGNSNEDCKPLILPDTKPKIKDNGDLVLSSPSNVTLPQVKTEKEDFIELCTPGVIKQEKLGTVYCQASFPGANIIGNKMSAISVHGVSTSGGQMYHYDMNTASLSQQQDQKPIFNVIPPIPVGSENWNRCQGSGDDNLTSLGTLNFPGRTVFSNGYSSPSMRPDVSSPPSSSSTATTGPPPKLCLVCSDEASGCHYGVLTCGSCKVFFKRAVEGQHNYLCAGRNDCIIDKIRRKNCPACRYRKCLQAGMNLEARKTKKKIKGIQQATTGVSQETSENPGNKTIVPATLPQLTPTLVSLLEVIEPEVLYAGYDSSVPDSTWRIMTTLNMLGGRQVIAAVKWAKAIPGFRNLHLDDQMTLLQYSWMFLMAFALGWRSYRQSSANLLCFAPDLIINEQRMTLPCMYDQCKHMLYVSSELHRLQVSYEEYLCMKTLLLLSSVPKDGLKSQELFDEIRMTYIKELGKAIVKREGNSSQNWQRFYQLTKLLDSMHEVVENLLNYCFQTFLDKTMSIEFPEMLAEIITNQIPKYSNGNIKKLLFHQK

[7] = species on record: Homo sapiens; experiment: Selectivity ratio, ratio of IC50 for human androgen receptor in human LNCAP cells to IC50 for human glucocorticoid receptor expressed in CHO-K1 cells harboring firefly luciferase gene
[8] = biological target: T5, Glucocorticoid receptor (Homo sapiens) (UniProt P04150); experiment: Antagonist activity at human glucocorticoid receptor expressed in CHO-K1 cells harboring firefly luciferase gene assessed as inhibition of glucocorticoid receptor activity at 0.01 to 10000 nM after 20 hrs by One-Glo luciferase reporter gene assay relative to mifepristone; set-up: scale not given: the % may be the effect or the level left; procedure, shortened: as §1
T5 sequence (whole entry): T4 sequence (P04150 whole entry)

Row | SMILES | EC50 [1] | IC50 [2] | agonist activity [3] | Emax at 20 h [4] | IC50 [5] | IC50 [6] | Ratio [7] | Activity [8]
1 | CCC#C[C@]1(O)CC[C@H]2[C@@H]3CCC4=CC(=O)CC[C@]4(C)[C@H]3[C@@H](c3ccc(N(C)C)cc3)C[C@@]21C | > 2.5 µM | 1.55 µM | inactive | 13.2% | 2.96 µM | 0.0737 µM | – | –
2 | CC#C[C@]1(O)CC[C@H]2[C@@H]3CCC4=CC(=O)CC[C@]4(C)[C@H]3[C@@H](c3ccc(OC)cc3)C[C@@]21C | > 2.5 µM | 1.69 µM | inactive | 14.1% | 0.561 µM | 0.0583 µM | – | –
3 | CC#C[C@]1(O)CC[C@H]2[C@@H]3CCC4=CC(=O)CC[C@]4(C)[C@H]3[C@@H](c3ccc(N(C)C(C)C)cc3)C[C@@]21C | 1.14 µM | 0.527 µM | inactive | 55.9% | 2.25 µM | 0.0206 µM | – | –
4 | CC#C[C@]1(O)CC[C@H]2[C@@H]3CCC4=CC(=O)CC[C@]4(C)[C@H]3[C@@H](c3ccc(-n4cccc4)cc3)C[C@@]21C | > 2.5 µM | 0.523 µM | inactive | 16.5% | 0.354 µM | 0.0522 µM | – | –
5 | CC#C[C@]1(O)CC[C@H]2[C@@H]3CCC4=CC(=O)CC[C@]4(C)[C@H]3[C@@H](OCc3ccc(Cl)cc3)C[C@@]21C | 1.89 µM | 0.0082 µM | inactive | 47.8% | 0.085 µM | 0.0176 µM | – | –
6 | CC#C[C@]1(O)CC[C@H]2[C@@H]3CCC4=CC(=O)CC[C@]4(C)[C@H]3[C@@H](c3ccc(N(C)CCOC)cc3)C[C@@]21C | > 2.5 µM | 1.64 µM | inactive | 20% | 1.29 µM | 0.0521 µM | – | –
7 | CC(C)(C)C#C[C@]1(O)CC[C@H]2[C@@H]3CCC4=CC(=O)CC[C@@H]4[C@H]3[C@@H](c3ccc(N4CCOCC4)cc3)C[C@@]21C | > 2.5 µM | 0.0048 µM | inactive | 5.1% | 0.208 µM | 0.0103 µM | 10 to 30 | 100%
8 | CC(C)C#C[C@]1(O)CC[C@H]2[C@@H]3CCC4=CC(=O)CC[C@]4(C)[C@H]3[C@@H](c3ccc(N(C)C)cc3)C[C@@]21C | > 2.5 µM | 2.08 µM | inactive | 8.3% | > 5 µM | 0.062 µM | – | –
9 | COCC#C[C@]1(O)CC[C@H]2[C@@H]3CCC4=CC(=O)CC[C@]4(C)[C@H]3[C@@H](c3ccc(N(C)C)cc3)C[C@@]21C | > 2.5 µM | 4.24 µM | inactive | 17.5% | > 5 µM | 0.116 µM | – | –
10 | CC#C[C@]1(O)CC[C@H]2[C@@H]3CCC4=CC(=O)CC[C@]4(C)[C@H]3[C@@H](c3ccc(N4CCCC4)cc3)C[C@@]21C | > 2.5 µM | 4.07 µM | inactive | 10.6% | 3.15 µM | 0.0579 µM | – | –
11 | CCN(CC)c1ccc([C@H]2C[C@@]3(C)[C@@H](CC[C@@]3(O)C#CC(C)(C)C)[C@@H]3CCC4=CC(=O)CC[C@@H]4[C@H]32)cc1 | > 2.5 µM | 0.006 µM | inactive | 9.4% | 0.263 µM | 0.0139 µM | 10 to 30 | –
12 | CN1CCN(c2ccc([C@H]3C[C@@]4(C)[C@@H](CC[C@@]4(O)C#CC(C)(C)C)[C@@H]4CCC5=CC(=O)CC[C@@H]5[C@H]43)cc2)CC1 | > 2.5 µM | 0.0254 µM | inactive | 7.9% | 1.01 µM | 0.0358 µM | 10 to 30 | –
13 | CN(C)c1ccc([C@H]2C[C@@]3(C)[C@@H](CC[C@@]3(O)C#CC(F)(F)F)[C@@H]3CCC4=CC(=O)CC[C@]4(C)[C@H]32)cc1 | > 2.5 µM | 0.91 µM | inactive | 7.3% | 0.642 µM | 0.0472 µM | – | –
14 | CCC(C)(C)C#C[C@]1(O)CC[C@H]2[C@@H]3CCC4=CC(=O)CC[C@@H]4[C@H]3[C@@H](c3ccc(N(C)C)cc3)C[C@@]21C | > 2.5 µM | 0.0211 µM | inactive | 7.3% | 0.175 µM | 0.0127 µM | 10 to 30 | –
15 | CN(C)c1ccc([C@H]2C[C@@]3(C)[C@@H](CC[C@@]3(O)C#CC(C)(C)C)[C@@H]3CCC4=CC(=O)CC[C@@H]4[C@H]32)cc1 | – | 0.0034 µM | inactive | – | 0.165 µM | – | 10 to 30 | 100%
